Data on one molecule can be found in ChEMBL document CHEMBL2163334, “Discovery of highly potent and selective pan-Aurora kinase inhibitors with enhanced in vivo antitumor therapeutic index” (J Med Chem, 2012).

The source made the active and inactive calls. The rule behind the calls is not given here. Bounds are passed on as bounds.

What is called Kd is the constant that tells how readily two partners part at equilibrium. A higher Kd goes with lower affinity. In general, IC50 refers to the concentration at which inhibition is half-maximal. One may read the clearance as the volume of plasma or blood freed of the substance per unit of time. The Vd is a proportionality between amount in the body and measured concentration, not a real space. Higher therefore signals extensive tissue distribution. The AUC(0-inf) is total exposure, with the tail of the curve extrapolated. Higher therefore signals high exposure. By half-life is commonly meant the time in which the quantity being followed falls by half. Read a high half-life as slow decline.

Series [1] deals with T1, Aurora kinase A (Homo sapiens, UniProt O14965).
T1 sequence (O14965 whole entry): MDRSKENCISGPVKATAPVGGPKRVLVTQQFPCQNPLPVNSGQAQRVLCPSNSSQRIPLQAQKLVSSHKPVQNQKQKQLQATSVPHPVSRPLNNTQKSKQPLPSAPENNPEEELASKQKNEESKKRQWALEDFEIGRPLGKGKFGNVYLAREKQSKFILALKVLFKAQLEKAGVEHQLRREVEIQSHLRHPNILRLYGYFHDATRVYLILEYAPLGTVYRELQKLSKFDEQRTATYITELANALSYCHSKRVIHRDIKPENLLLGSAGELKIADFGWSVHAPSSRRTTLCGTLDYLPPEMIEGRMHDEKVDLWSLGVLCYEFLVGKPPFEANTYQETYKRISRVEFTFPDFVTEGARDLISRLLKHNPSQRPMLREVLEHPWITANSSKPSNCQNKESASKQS
Description: Binding affinity to Aurora kinase A catalytic domain by competition binding assay.

Series [2] has as its target T2, Aurora kinase B (Homo sapiens, UniProt Q96GD4). Description: Inhibition of Aurora kinase B-mediated histone H3 Ser10 phosphorylation in human HCT116 cells after 2 hrs by sandwich ELISA. It counts as cell-based, HCT-116. Summed up: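 HCT-116 cells seeded 4 × 10⁴/well, 4-6 h at 37 °C, then arrested overnight (16-18 h) with nocodazole at 66 ng/mL final. Treated 2 h with nine-point 3-fold dilutions in DMSO; lysed with phosphatase inhibitor, phospho-H3 (Ser10) sandwich ELISA read at 450 nm. IC50 = 50% inhibition of phosphorylation; duplicate runs averaged.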
A general note: ELISA stands for enzyme-linked immunosorbent assay.

Series [3] deals with HCT-116. Description: Antiproliferative activity against human HCT116 cells after 72 hrs by BrdU-based ELISA. It is filed as functional, cell-based. Particulars: HCT-116, 72 h. Summed up: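 HCT-116 cells in McCoy's 5A with 10% FBS and pen/strep, seeded 800 cells/well, left overnight at 37 °C, 5% CO2. Nine-point 3-fold serial dilutions in DMSO added for 72 h; BrdU colorimetric ELISA read at 450 and 690 nm. IC50 is the concentration halving proliferation; duplicate runs averaged.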

Series [4] has as its target T1, Aurora kinase A. Description: Inhibition of Aurora kinase A autophosphorylation in human HEK293 cells after 2 hrs by phosphor antibody readout assay. It counts as cell-based.
Series [5] can be described thus: Clearance in Sprague-Dawley rat at 1 mg/kg, iv administered using PEG400/water as vehicle. Set-up: dose 1 mg/kg, route intravenous. Particulars: in vivo. It is filed as ADME, organism-based. The essentials: (§1)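 SD rats fasted overnight, given 1 mg/kg iv in PEG400/water (3:1, v/v); three per arm. Blood into K3 EDTA at 5, 15, 30 min, 1, 2, 4, 6, 24 h, spun at 4 °C; plasma extracted with six volumes acetonitrile plus internal standard and quantified by LC-MS/MS (C8 column, formic acid/ACN gradient).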

Series [6] can be described thus: Clearance in athymic Nu/Nu rat at 5 mg/kg, iv administered using TPPW as vehicle. More on the design: dose 5 mg/kg, route intravenous. Particulars: in vivo. It counts as ADME, organism-based. The essentials:
(§2)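 Plasma from K3 EDTA blood at 5, 15, 30 min, 1, 2, 4, 6, 24 h; acetonitrile extraction with internal standard, LC-MS/MS on C8 column, 5-95% ACN gradient with 0.05% formic acid.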

A short description of series [7]: Clearance in athymic Nu/Nu rat at 15 mg/kg, iv administered using TPPW as vehicle. It counts as ADME, organism-based. More on the design: dose 15 mg/kg, route intravenous. Particulars: in vivo. The essentials:
as §2

Series [8] can be described thus: Clearance in athymic Nu/Nu rat at 50 mg/kg, iv administered using TPPW as vehicle. It counts as ADME, organism-based. More on the design: dose 50 mg/kg, route intravenous. Particulars: in vivo. The essentials: as §2
Series [9] is described as follows: Volume of distribution in Sprague-Dawley rat at 1 mg/kg, iv administered using PEG400/water as vehicle. It counts as ADME, organism-based. Particulars: in vivo. Set-up: dose 1 mg/kg, route intravenous. Summed up:
as §1

Series [10] in a line: Volume of distribution in Nu/Nu rat at 5 mg/kg, iv administered using TPPW as vehicle. It counts as ADME, organism-based. Set-up: dose 5 mg/kg, route intravenous. Particulars: in vivo. The essentials:
as §2

Series [11] is described as follows: Volume of distribution in Nu/Nu rat at 50 mg/kg, iv administered using TPPW as vehicle. It counts as ADME, organism-based. Set-up: dose 50 mg/kg, route intravenous. Particulars: in vivo. The essentials:
as §2

Series [12] is described as follows: AUC (0 to infinity) in Nu/Nu rat at 15 mg/kg, iv administered using TPPW as vehicle. It counts as ADME, organism-based. More on the design: dose 15 mg/kg, route intravenous, time infinity. Particulars: plasma. Summed up:
as §2

Series [13] in a line: AUC (0 to infinity) in Nu/Nu rat at 50 mg/kg, iv administered using TPPW as vehicle. It is filed as ADME, organism-based. Set-up: time infinity, dose 50 mg/kg, route intravenous. Particulars: plasma. The essentials:
as §2

Series [14] can be described thus: Half life in Sprague-Dawley rat at 1 mg/kg, iv administered using PEG400/water as vehicle. It is filed as ADME, organism-based. Set-up: dose 1 mg/kg, route intravenous. Particulars: in vivo. The essentials:
as §1

Series [15] in a line: Half life in Nu/Nu rat at 5 mg/kg, iv administered using TPPW as vehicle. More on the design: dose 5 mg/kg, route intravenous. It counts as ADME, organism-based. Particulars: in vivo. The essentials:
as §2

In series [16] the target is T2, Aurora kinase B. The experiment in a line: Inhibition of Aurora kinase B in human HCT116 cells assessed as induction of 8N polyploidy. It is filed as cell-based. Particulars: HCT-116.
Series [17] deals with HCT-116. Description: Antitumor activity against human HCT116 cells xenografted in iv dosed athymic nude rat assessed as tumor growth inhibition administered every other day from day 10 post tumor-injection for 3 weeks relative to vehicle treated control. It counts as functional, organism-based. Summed up:
(§3)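 Subcutaneous flank HCT-116 xenografts in nude rats; at Day 1 groups of 10 with mean tumor 301-306 mm³. Tail-vein iv in TPPW (2% Tween-80, 5% propylene glycol, 10% PG-400, 83% water) at 10 mL/kg, weight-adjusted: days 1,3,5,8,10,12,15,17,19 or days 1-4, 8-11, 15-18. Irinotecan control 100 mg/kg ip weekly ×3.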
For orientation: A xenograft is tissue or cells of one species grown in another, often human tumour cells in immunodeficient mice.

The subject of series [18] is HCT-116. Description: Antitumor activity against human HCT116 cells xenografted in athymic nude rat assessed as tumor stasis at 20 mg/kg, iv administered every other day from day 10 post tumor-injection for 3 weeks […]. It counts as functional, organism-based. More on the design: dose 20 mg/kg. Summed up:
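HCT-116 flank xenografts in nude rats, groups of 10 at mean 301-306 mm³; iv tail-vein dosing in TPPW at 10 mL/kg on days 1,3,5,8,10,12,15,17,19; tumors followed after dosing stopped, study ending day 42 or day 60.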

For series [19], the system named is HCT-116. The experiment in a line: Antitumor activity against human HCT116 cells xenografted in athymic nude rat assessed as tumor growth inhibition at 5 mg/kg, iv administered every other day from day 10 post tumor-injection for 3 weeks relative to vehicle treated control. It is filed as functional. Particulars: read-out: TGI. The essentials: as §3
In series [20] the test system is HCT-116. Description: Antitumor activity against human HCT116 cells xenografted in athymic nude rat assessed as tumor growth inhibition at 10 mg/kg, iv administered every other day from day 10 post tumor-injection for 3 weeks relative to vehicle treated control. It is filed as functional. Particulars: read-out: TGI. Summed up: as §3
Series [21] concerns HCT-116. Description: Antitumor activity against human HCT116 cells xenografted in athymic nude rat assessed as tumor growth inhibition at 10 mg/kg, iv administered QD for 4 days per week followed by 3 days off per week for 3 weeks. It is filed as functional, organism-based. More on the design: dose 10 mg/kg. Summed up:
as §3

In another series the test system is Rattus norvegicus. Description: Toxicity in athymic nude rat bearing human HCT116 cells assessed as adverse effects at 2.5 mg/kg, iv administered QD for 4 days per week followed by 3 days off per week for 3 weeks. More on the design: dose 2.5 mg/kg, route intravenous. Particulars: in vivo. It is filed as organism-based, HCT-116. The essentials:
as §3

The target of the next series is T3, Aurora kinase C (Homo sapiens, UniProt Q9UQB9).
T3 sequence (Q9UQB9 whole entry): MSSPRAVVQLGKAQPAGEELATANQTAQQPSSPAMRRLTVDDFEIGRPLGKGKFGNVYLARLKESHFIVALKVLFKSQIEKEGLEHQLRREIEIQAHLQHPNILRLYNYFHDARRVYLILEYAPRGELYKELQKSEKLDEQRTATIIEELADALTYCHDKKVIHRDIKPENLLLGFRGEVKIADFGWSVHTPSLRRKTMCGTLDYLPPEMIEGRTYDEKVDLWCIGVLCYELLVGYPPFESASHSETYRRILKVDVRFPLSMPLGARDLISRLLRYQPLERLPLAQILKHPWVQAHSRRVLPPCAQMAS
The experiment in a line: Binding affinity to Aurora kinase C.

T2 sequence (Q96GD4 whole entry): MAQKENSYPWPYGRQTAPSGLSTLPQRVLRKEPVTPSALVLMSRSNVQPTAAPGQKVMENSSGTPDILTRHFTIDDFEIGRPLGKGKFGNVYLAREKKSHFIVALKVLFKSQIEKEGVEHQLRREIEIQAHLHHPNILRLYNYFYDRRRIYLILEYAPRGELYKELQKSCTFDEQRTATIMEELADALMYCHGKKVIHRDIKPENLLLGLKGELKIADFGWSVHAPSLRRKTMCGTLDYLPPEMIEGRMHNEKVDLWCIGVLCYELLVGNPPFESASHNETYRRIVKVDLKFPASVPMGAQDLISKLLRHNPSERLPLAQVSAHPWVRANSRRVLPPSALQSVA

On to `Cc1cc(Nc2nc(Sc3ccc(NC(=O)CN4CC[C@@H](C(=O)N5CCC(F)(F)C5)C4)cc3)nn3cccc23)n[nH]1`, for which the Kd on Aurora kinase A [1] is 5.8 nM; on Aurora kinase C, less than 10 nM. For the same molecule, the figures for the IC50 on Aurora kinase B [2], with HCT-116 [3] and at Aurora kinase A [4] were 6.1 nM, 1.2 nM and 1 nM, respectively. Also, the clearance in [5] came out at 21.1 mL/min/kg; in series [6] it was 19.2 mL/min/kg; in series [7], 12.5 mL/min/kg; in series [8] it was 5.23 mL/min/kg. The Vd was 7 L/kg in series [9], 0.7 L/kg in [10] and 0.62 L/kg in series [11]. The AUC(0-inf) in [12] came to 34.4 µM·h; in series [13] it was 181 µM·h. The half-life in series [14] is 17.5 h; in series [15] it was 1.1 h. At Aurora kinase B [16], the inhibition result is “Dose-dependent effect”. Also, the TGI result in the series on HCT-116 [17] and in the series on HCT-116 [21] was “Active” each time. Moreover, the outcome in the series on HCT-116 [18] was Active. The inhibition in vivo at 5 mg/kg with HCT-116 [19] worked out at 45%. For the same molecule, in the series with HCT-116 [20], the inhibition in vivo at 10 mg/kg was 60%. Further, in the series with Rattus norvegicus, the Activity entry is listed as “Non-toxic”.
